# Data published in ChEMBL document CHEMBL3734708, “Synthesis, cytotoxicity and antiviral evaluation of new series of imidazo[4,5-g]quinoline and pyrido[2,3-g]quinoxalinone derivatives” (Eur J Med Chem, 2015).
# How the values were obtained:
# [1] = Selectivity index, ratio of CC50 for human GS4.1 cells to EC50 for Hepatitis C virus genotype 1b replicon infected in human GS4.1 cells; type: toxicity, cell-based; conditions: read-out: Ratio CC50/EC50
# Outline: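 Replicon GS4.1 cells 7.5 × 10^3/well with twofold dilutions (top 75 µM), 72 h at 37 °C. Replication measured by NS4A ELISA (anti-NS4A A-236, peroxidase conjugate, phenylenediamine, A492), with EC50 by four-parameter sigmoidal fit. CC50 from CellTiter 96 AQueous One in the same cells. Index taken as CC50/EC50.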
# [2] = system: Human immunodeficiency virus 1; assay: Antiviral activity against HIV-1 3B infected in human MT4 cells assessed as protection against virus-induced cytopathic effect after 4 days by MTT assay; type: functional, organism-based; conditions: Human immunodeficiency virus 1, 3B, MT4, 96 h
# Outline: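 MT-4 cells (1 × 10^4/well in RPMI) with or without serial compound dilutions, infected with HIV-1 at 100 CCID50 (m.o.i. 0.01). After 4 days at 37 °C, protection from cytopathogenicity read by MTT. EC50 by linear regression versus untreated controls; mean of three independent determinations.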
# [3] = Cytotoxicity against MDBK cells assessed as reduction in cell viability after 72 hrs by MTT assay; type: cell-based, Bos taurus; conditions: cattle
# Outline: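 MDBK cells seeded at 6 × 10^5 cells/mL in MEM-E with L-glutamine, 1 mM sodium pyruvate, kanamycin and 10% horse serum. Mock-infected cultures held with serial compound dilutions at 37 °C, 5% CO2. MTT viability read after 72 h. 50% cytotoxic concentration from linear regression as % of untreated controls. Three independent determinations.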
# [4] = system: Bovine viral diarrhea virus 1; assay: Antiviral activity against BVDV NADL ATCC VR-534 infected in MDBK cells assessed as protection against virus-induced cytopathic effect after 3 or 4 days by MTT assay; type: functional, organism-based; conditions: Bovine viral diarrhea virus isolates and strains, NADL ATCC VR-534, MDBK
# Outline: (§1)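 BHK-21 (YFV, Reo-1) or MDBK (BVDV) cells seeded at 5 × 10^4 or 3 × 10^4 cells/well and grown overnight to confluence. Monolayers infected at m.o.i. 0.01 in maintenance medium (MEM-Earle, 0.5% inactivated FBS). Serial compound dilutions added 2 h after infection; 37 °C for 3-4 days. Viability read by MTT. EC50 by linear regression versus untreated controls; mean of three determinations.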
# [5] = Cytotoxicity against BHK21 cells assessed as reduction in cell viability after 72 hrs by MTT assay; type: cell-based, Mesocricetus auratus, BHK-21; conditions: hamster
# Outline: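 BHK cells seeded at 1 × 10^6 cells/mL in MEM-E with L-glutamine, 1 mM sodium pyruvate, kanamycin and 10% FBS. Mock-infected cells exposed to serial dilutions of compound at 37 °C, 5% CO2, run in parallel with the antiviral assays. Viability by MTT at 72 h. CC50 by linear regression vs untreated controls. Mean of three independent determinations.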
# Yellow fever virus = assay: Antiviral activity against YFV 17-D vaccine (Stamaril Pasteur J07B01) infected in BHK21 cells assessed as protection against virus-induced cytopathic effect after 3 or 4 days by MTT assay; type: functional, organism-based; conditions: BHK-21; outline: as §1
# [6] = system: Mammalian orthoreovirus 1; assay: Antiviral activity against Reovirus 1 ATCC VR- 214 infected in BHK21 cells assessed as protection against virus-induced cytopathic effect after 3 or 4 days by MTT assay; type: functional, cell-based; conditions: Mammalian orthoreovirus 1, ATCC VR- 214, BHK-21; outline: as §1
# [7] = Cytotoxicity against african green monkey Vero 76 cells assessed as reduction in cell viability after 48 to 96 hrs by MTT assay; type: cell-based; conditions: chlorocebus sabaeus
# Outline: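 Vero-76 cells plated at 4 × 10^5 cells/mL in D-MEM with L-glutamine, kanamycin and 10% FBS. Incubated with serial dilutions of test compounds at 37 °C, 5% CO2 for 48-96 h. Viability by MTT. CC50 by linear regression relative to untreated cells. Mean of three independent runs.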
# Coxsackievirus B5 = assay: Antiviral activity against CVB-5 virus Faulkner ATCC VR-185 infected in african green monkey Vero-76 cells after 3 days by plaque reduction assay; type: functional, organism-based; conditions: Enterovirus B, Faulkner ATCC VR-185, Vero 76, 72 h
# [8] = system: Human poliovirus 1 strain Sabin; assay: Antiviral activity against Human poliovirus 1 strain Sabin 1 virus infected in african green monkey Vero-76 cells after 2 days by plaque reduction assay; type: functional, organism-based; conditions: Enterovirus C, 1, Vero 76, 48 h
# [9] = system: Respiratory syncytial virus; assay: Antiviral activity against RSVA2 ATCC VR-1540 infected in african green monkey Vero-76 cells after 5 days by plaque reduction assay; type: functional, organism-based; conditions: human respiratory syncytial virus, A2 ATCC VR-1540, Vero 76, 120 h
# [10] = system: Vesicular stomatitis virus; assay: Antiviral activity against VSV Indiana ATCC VR-158 infected in african green monkey Vero-76 cells after 2 days by plaque reduction assay; type: functional, organism-based; conditions: Indiana ATCC VR-158, Vero 76, 48 h
# Vaccinia virus = assay: Antiviral activity against VV Elstree ATCC VR-1549 infected in african green monkey Vero-76 cells after 3 days by plaque reduction assay; type: functional, organism-based; conditions: Orthopoxvirus vaccinia, Elstree ATCC VR-1549, Vero 76, 72 h
# Human alphaherpesvirus 1 = assay: Antiviral activity against HSV-1 KOS ATCC VR- 1493 infected in african green monkey Vero-76 cells after 3 days by plaque reduction assay; type: functional, organism-based; conditions: Human alphaherpesvirus 1, KOS ATCC VR1493, Vero 76, 72 h
# [11] = Selectivity index, ratio of CC50 for MDBK cells to EC50 for BVDV infected in MDBK cells
# Hepatitis C virus = assay: Antiviral activity against Hepatitis C virus genotype 1b replicon infected in human GS4.1 cells assessed as protection against virus-induced cytopathic effect after […] by ELISA; type: functional, organism-based, Hepacivirus hominis
# Outline: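 Huh-7 cells carrying the genotype 1b replicon (GS4.1) seeded at 7.5 × 10^3 cells/well in twofold serial compound dilutions (top 75 µM). Replicon-free Huh-7 served as negative control. 72 h at 37 °C. Fixed in acetone-methanol; NS4A ELISA with mouse monoclonal A-236, peroxidase anti-mouse IgG and phenylenediamine; absorbance at 492 nm. EC50 by four-parameter sigmoidal regression of % inhibition.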
# [12] = Cytotoxicity against human MT4 cells assessed as reduction in cell proliferation after 96 hrs by MTT assay; type: cell-based
# Outline: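 MT-4 cells in exponential growth seeded at 1 × 10^5 cells/mL in RPMI-1640 with 10% FBS and penicillin/streptomycin. Cultured with serial compound dilutions at 37 °C, 5% CO2. MTT viability after 96 h. CC50 by linear regression against untreated controls. Mean of three independent determinations.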
# [13] = Inhibition of BVDV RNA-dependent RNA polymerase pre-incubated for preincubated for 30 mins before GTP addition and measured after 120 mins by fluorescence based microplate reader assay; set-up: species or system Bovine viral diarrhea virus 1
# Outline: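 His-tagged BVDV NS5BΔ24 (C-terminal 24 residues deleted) from E. coli, Ni-NTA purified, 500 ng/reaction. Assay uses poly(rC) 10 µg/mL template, oligo(rG)12 0.1 µg/mL primer and 80 µM GTP. Buffer is 20 mM Tris pH 7.0, 5 mM MgCl2, 25 mM NaCl, 1 mM DTT, 5% DMSO. Threefold compound dilutions, 30 min RT preincubation, 120 min at 37 °C, EDTA stop. Product read by PicoGreen fluorescence (ex 480/em 520), as % residual activity.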
# [14] = Cytotoxicity against human GS4.1 cells assessed as reduction in cell viability after 72 hrs by Cell Titer 96 aqueous one solution cell proliferation assay; type: cell-based
# Outline: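 GS4.1 cells (Huh-7 carrying an HCV genotype 1b replicon, grown with 0.5 mg/mL G418) seeded at 7.5 × 10^3 cells/well with twofold serial dilutions, top 75 µM. Incubated 72 h at 37 °C, 5% CO2. Viability by CellTiter 96 AQueous One. CC50 from % cytotoxicity vs concentration.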
Structure (SMILES),selectivity ratio [1],EC50 [2],CC50 at 72 h [3],EC50 [4],CC50 at 72 h [5],EC50 (Yellow fever virus),EC50 [6],CC50 [7],EC50 (Coxsackievirus B5),EC50 [8],EC50 [9],EC50 [10],EC50 (Vaccinia virus),EC50 (Human alphaherpesvirus 1),Ratio CC50/EC50 [11],EC50 (Hepatitis C virus),CC50 at 96 h [12],IC50 [13],CC50 at 72 h [14]
O=c1[nH]c2cc3cccnc3c(Cl)c2nc1Cc1ccccc1,1,> 15 µM,> 100 µM,2.6 µM,> 100 µM,> 100 µM,> 100 µM,88 µM,> 88 µM,> 88 µM,> 88 µM,> 88 µM,> 88 µM,> 88 µM,>34,> 65 µM,,,
O=c1[nH]c2cc3cccnc3c(Cl)c2nc1-c1ccccc1,1,> 61 µM,> 100 µM,5 µM,> 100 µM,> 100 µM,> 100 µM,> 100 µM,> 100 µM,> 100 µM,> 100 µM,> 100 µM,> 100 µM,> 100 µM,>20,> 11 µM,61 µM,,
O=c1c(-c2ccccc2)nc2c(Cl)c3ncccc3cc2n1Cc1ccccc1,,> 88 µM,> 100 µM,46 µM,> 100 µM,> 100 µM,> 100 µM,90 µM,> 90 µM,> 90 µM,> 90 µM,> 90 µM,> 90 µM,> 100 µM,,,88 µM,,
COc1nc2cc3cccnc3c(Cl)c2nc1-c1cccs1,,> 100 µM,> 100 µM,1.3 µM,> 100 µM,> 100 µM,> 100 µM,> 100 µM,> 100 µM,> 100 µM,> 100 µM,> 100 µM,> 100 µM,> 100 µM,,,> 100 µM,0.64 µM,
COc1nc2cc3cccnc3c(Cl)c2nc1Cc1ccccc1,,> 100 µM,> 100 µM,6 µM,> 100 µM,> 100 µM,> 100 µM,> 100 µM,> 100 µM,> 100 µM,> 100 µM,> 100 µM,> 100 µM,> 100 µM,,,> 100 µM,,
O=[N+]([O-])c1ccc(COc2nc3cc4cccnc4c(Cl)c3nc2-c2ccccc2)cc1,,> 100 µM,> 100 µM,> 100 µM,> 100 µM,> 100 µM,> 100 µM,> 100 µM,> 100 µM,> 100 µM,> 100 µM,> 100 µM,> 100 µM,> 100 µM,,,> 100 µM,,
c1csc(-c2nc3cc4cccnc4cc3n2C2CCCCC2)c1,,> 18 µM,> 100 µM,65 µM,45 µM,> 45 µM,> 45 µM,15 µM,> 15 µM,> 15 µM,> 15 µM,> 15 µM,> 15 µM,> 15 µM,,,18 µM,,
CCCn1c(-c2ccccc2)nc2cc3cccnc3cc21,,> 62 µM,> 100 µM,> 100 µM,> 100 µM,> 100 µM,> 100 µM,90 µM,13 µM,> 90 µM,> 90 µM,> 90 µM,> 90 µM,> 90 µM,,,62 µM,,
N#CCn1c(=O)c(-c2ccccc2)nc2c(Cl)c3ncccc3cc21,,> 100 µM,> 100 µM,> 100 µM,> 100 µM,> 100 µM,> 100 µM,90 µM,> 90 µM,> 90 µM,> 90 µM,> 90 µM,> 90 µM,> 90 µM,,,> 100 µM,,
O=c1[nH]c2cc3cccnc3c(Cl)c2nc1-c1cccs1,3,> 100 µM,> 100 µM,6 µM,> 100 µM,> 100 µM,> 100 µM,> 100 µM,> 100 µM,> 100 µM,> 100 µM,> 100 µM,> 100 µM,> 100 µM,>16,7.5 µM,> 100 µM,,21 µM
COc1nc2cc3cccnc3c(Cl)c2nc1C(C)C,,> 100 µM,> 100 µM,> 100 µM,> 100 µM,> 100 µM,> 100 µM,> 100 µM,> 100 µM,> 100 µM,> 100 µM,> 100 µM,> 100 µM,> 100 µM,,,> 100 µM,,
CC(C)c1nc2c(Cl)c3ncccc3cc2n(C)c1=O,,> 100 µM,> 100 µM,> 100 µM,> 100 µM,> 100 µM,> 100 µM,> 100 µM,> 100 µM,> 100 µM,> 100 µM,> 100 µM,> 100 µM,> 100 µM,,,> 100 µM,,
